# RAD52 inh = RAD52 DNA annealing inhibitors, primary screen, biochemical, FRET, single point, set 2; DNA repair protein RAD52 homolog (Homo sapiens), P43351; recombinant RAD52 DNA annealing, FRET fluorescence; inhibition, % at 18.7 µM; hit rate 0.46% among 360,000;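 active = every replicate showing at least 50% inhibition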
# Target sequence (P43351 whole entry, looked up): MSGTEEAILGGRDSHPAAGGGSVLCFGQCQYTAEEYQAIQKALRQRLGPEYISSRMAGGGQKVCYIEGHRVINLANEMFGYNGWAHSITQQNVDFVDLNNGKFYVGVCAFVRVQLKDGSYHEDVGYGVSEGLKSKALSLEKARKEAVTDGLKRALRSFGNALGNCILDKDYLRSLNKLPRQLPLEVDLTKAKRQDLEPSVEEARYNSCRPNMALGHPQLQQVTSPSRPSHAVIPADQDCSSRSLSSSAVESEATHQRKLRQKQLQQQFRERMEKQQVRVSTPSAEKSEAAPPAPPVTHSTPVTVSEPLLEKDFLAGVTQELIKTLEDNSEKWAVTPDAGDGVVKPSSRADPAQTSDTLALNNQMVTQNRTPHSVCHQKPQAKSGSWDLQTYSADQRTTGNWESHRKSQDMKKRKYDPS
# Cneo AK release = Cryptococcus neoformans cell lysis inducers, primary screen, AK release luminescence, single concentration; C. neoformans lysis, adenylate kinase release luminescence, 4 h; normalised: neutral wells 0, clomiphene wells 100; lysis activity, % at 15 µM; hit rate 0.2% among 360,000; AID 651654, 2012;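 active = mean lysis activity across replicates of at least 80%, whatever share of replicates individually reach that level; inactive = mean lysis activity below 80%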
#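 Assay system: Cryptococcus neoformans yeast cells / Dosing: single-point compound dose / Timing: 4 h at 37 °C static, read 1 h later / Measured by: luminescence of released adenylate kinase using an AK detection reagent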
# rRNA inh HTS = reduced GFP signal of wild-type E. coli, primary screen, bacterial rRNA inhibitor project, GFP/RFP fluorescence, OD600, single point | hit rate 1.6% among 350,000 | GFP signal change (wild-type ribosome), % (no concentration beside the values) | E. coli WT GFP vs humanized-ribosome RFP mutants, 24 h; active compounds read low; DMSO median 0, no signal -100;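 active = significant combined selectivity score with lowered wild-type GFP, culture density cut under 30%, mutant RFP and density less affected; inactive = any of these conditions unmet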
# RAD54 inh = inhibitors of human RAD54 branch migration, primary screen, biochemical, fluorescence, single point. DNA repair and recombination protein RAD54-like (Homo sapiens), Q92698. RAD54 Holliday junction branch migration, FAM/BHQ fluorescence. inhibition, % at 10.4 µM. hit rate 0.14% among 360,000;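 active = mean normalized replicate activity at least 40 and at least half of replicates scoring 40 or more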;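 also: inhibitors cause a drop in the FAM fluorescence signal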
# PglD DTNB = C. jejuni PglD acetyltransferase inhibitors, primary screen, biochemical, DTNB colorimetric, single point | purified PglD enzyme, DTNB colorimetric CoA detection | inhibition, % at 12.5 µM | hit rate 0.098% among 360,000 | AID 602405, 2012; in the data active = inhibition above about 16%, passing the limit was not always enough
# Hits are given with their value; . = inactive; / = no result shown. An excerpt weighted towards active compounds, which were near 1.9% of everything screened.
SMILES,RAD52 inh,Cneo AK release,rRNA inh HTS,RAD54 inh,PglD DTNB
COc1ccc(C(=O)NCC(=O)N2CC=C(c3ccccc3)CC2)cc1OC,.,.,.,.,.
COc1ccc(C(=O)NC(C(=O)N2CCN(C/C=C/c3ccccc3)CC2)C(C)C)cc1 (stereo not given),.,.,.,.,.
COc1ccccc1NC(=O)CN1CCSc2ccccc21,.,/,-20.8,/,/
COC(=O)[C@]12CCCCC=C1N(Cc1ccccc1)C(=O)[C@H](CC(=O)N1CCCC1)C2,.,/,.,/,/
COc1ccc(NC(=O)Nc2ccc3c(c2)C(=O)N([C@H](C)CO)C[C@@H](C)[C@@H](CN(C)C(=O)CCC(F)(F)F)OCCCC[C@H](C)O3)cc1,.,95,.,.,.
C[C@@H]1CN([C@@H](C)CO)C(=O)c2cc(C3=CCCC3)cnc2O[C@@H]1CN(C)C(=O)NC1CCCC1,.,.,.,.,.
Cc1ccc(NC(=O)c2ccccc2Cl)c(Cl)c1,/,.,/,.,.
C[C@@H]1CN([C@@H](C)CO)C(=O)c2cccc(NC(=O)c3ccncc3)c2O[C@H]1CN(C)C(=O)Nc1ccccc1,.,108.6,.,.,.
COc1ccc2c(c1OC)c(=O)n1c3ccc(OC(C)C(=O)NCCCN4CCOCC4)cc3c3ccnc2c31 (stereo not given),/,.,/,73,.
O=C(c1cc([N+](=O)[O-])ccc1N1CCOCC1)N1CCN(c2ccccc2)CC1,.,.,.,.,.
CC(=O)C(=Cc1ccc(Cl)cc1)C(=O)c1ccccc1,.,/,-35,/,/
O=C(C1CC1)N1C[C@@H]2N[C@H](C1)C2c1ccc(-c2cccc(F)c2)cc1 (stereo not given in full),/,/,.,/,/
CCC(C)[C@H](NC(=O)N1CCn2c1nc1ccccc12)C(=O)NCCc1ccc(OC)c(OC)c1 (stereo not given in full),.,.,-20,.,.
COc1cc(CNc2ccc(N3CCN(C(C)=O)CC3)cc2)ccc1OCc1ccc(F)cc1,.,/,-27.4,/,/
O=[N+]([O-])c1ccccc1/C=C/C=N/n1c(-c2ccccc2F)n[nH]c1=S,.,.,-21,.,.
C/C=C/c1cnc2c(c1)C(=O)N([C@H](C)CO)C[C@H](C)[C@H](CN(C)S(=O)(=O)c1ccc(OC)cc1)O2,.,.,.,.,.
COc1cccc(NC(=O)Nc2ccc3c(c2)C(=O)N(C)C[C@@H](OC)[C@@H](C)CN(C)[C@@H](C)CO3)c1,88.1,.,/,.,.
CCOC(=O)NNC(=O)CCn1c2c(c3ccccc31)CCCC2,.,/,-17,/,/
COc1ccccc1S(=O)(=O)N[C@@H]1CC[C@@H](CCNC(=O)C2CCC2)O[C@H]1CO,.,.,.,.,.
O=S1(=O)CCC(N=Cc2cc(Br)ccc2O)C1 (stereo not given),/,85,/,.,.
COc1cc2c(cc1OC)C(=O)N1[C@H]3c4cc(Cl)ccc4OC[C@@H]3[C@H](c3ccccc3)[C@]1(C)C(=O)N2,.,.,.,.,.
Cc1ccccc1CN1C(=O)C(C)S/C1=N/N=C/c1ccco1 (stereo not given),.,/,-23.4,/,/
C[C@@H]1CN([C@@H](C)CO)C(=O)c2cc(NC(=O)CCC(F)(F)F)ccc2O[C@H]1CN(C)C,.,.,.,.,.
Cc1ccc(CN2C(=O)CCC2(C)c2nnnn2-c2c(C)cccc2C)cc1 (stereo not given),.,/,.,/,/
COc1ccc(NC(=O)CN2CCN(S(=O)(=O)c3ccc(C(C)C)cc3)CC2)cc1OC,/,130.5,/,.,.
SMILES,RAD52 inh,Cneo AK release,rRNA inh HTS,RAD54 inh,PglD DTNB
C[C@H](CO)N1C[C@H](C)[C@H](CN(C)S(=O)(=O)c2ccccc2)Oc2ncc(-c3cccc(F)c3)cc2C1=O,.,.,.,.,.
CC(C)NC(=O)N(C)C[C@@H]1Oc2ncc(C#CC3CC3)cc2C(=O)N([C@@H](C)CO)C[C@@H]1C,.,.,.,.,.
O=C(C[n+]1cc(-c2ccccc2)n2c1CCCCC2)c1ccc(Cl)cc1,.,.,-40,.,.
FC(F)(F)Oc1ccc(NC(=S)Nc2ccccc2N2CCOCC2)cc1,.,.,-50.6,.,.
C[C@@H]1CN([C@@H](C)CO)S(=O)(=O)c2ccc(C#CC3CCCC3)cc2O[C@@H]1CN(C)Cc1cncnc1,.,.,.,.,.
CN(C)C(=O)C[C@H]1C[C@H]2c3cc(NC(=O)C4CCOCC4)ccc3O[C@H]2[C@@H](CO)O1,.,.,.,.,.
